Assay outcomes as filed in PubChem.
TCR CD3 inh – blocks the human TCR-CD3 interaction. TAMRA-labeled TCR probe fluorescence, biochemical. inhibition, % at 9.4 µM. actives 0.37% (n = 360,000); in the data active means inhibition above about 19%;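 further: recombinant mutant TCR 2C K166C tagged with TAMRA read by polarization; 0% = receptor in buffer alone and 100% = receptor with positive control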
ARFGAP1 inh – inhibits rat ARF GTPase activating protein 1; Q62848; Arfgap1-stimulated ARF1 GTP hydrolysis, GDP FP detection; actives 0.26% (n = 360,000); inhibition, % at 16.5 µM;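 active means inhibition above a per-plate limit, mean inhibition of low control wells plus 3 SD, cut at about 25% in these data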;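 further: 0% = DMSO wells with enzyme and 100% = wells lacking Arfgap1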
Target sequence (Q62848 1-136 limits assumed): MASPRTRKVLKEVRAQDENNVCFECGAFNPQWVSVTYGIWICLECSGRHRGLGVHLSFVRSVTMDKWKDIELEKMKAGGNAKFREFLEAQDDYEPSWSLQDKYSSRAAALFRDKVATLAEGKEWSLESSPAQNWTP
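Material: truncated rat Arfgap1 GAP domain; Incubation: compound-enzyme preincubation 20 min, reaction 120 min, detection 60 min, 25 °C; Read-out: percent inhibition of Arfgap1-stimulated GTP hydrolysis; Technique: FP, GDP Alexa 633 tracer displaced from anti-GDP antibody, 620/688 nm; Controls: No-Arfgap1 wells (100%) versus DMSO full-reaction wells (0%); Replication: single well per compound.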
ASAP1 inh – blocks human ASAP1-stimulated Arf1 GTP hydrolysis; Q9ULH1; GDP FP detection; inhibition, % at 16.5 µM; actives 0.19% (n = 360,000); AID 624377; in the data active means inhibition above about 25%;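 further: 0% = vehicle with enzyme and substrate and 100% = no enzyme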
MBD2 inh – MBD2-methylated oligo binding inhibition. TR-FRET, MBD2 binding to methylated oligonucleotide. inhibition, % at 4.4 µM. actives 0.31% (n = 370,000). AID 686964; in the data active means inhibition above about 13%
Target sequence (Q9UBB5 whole entry, looked up): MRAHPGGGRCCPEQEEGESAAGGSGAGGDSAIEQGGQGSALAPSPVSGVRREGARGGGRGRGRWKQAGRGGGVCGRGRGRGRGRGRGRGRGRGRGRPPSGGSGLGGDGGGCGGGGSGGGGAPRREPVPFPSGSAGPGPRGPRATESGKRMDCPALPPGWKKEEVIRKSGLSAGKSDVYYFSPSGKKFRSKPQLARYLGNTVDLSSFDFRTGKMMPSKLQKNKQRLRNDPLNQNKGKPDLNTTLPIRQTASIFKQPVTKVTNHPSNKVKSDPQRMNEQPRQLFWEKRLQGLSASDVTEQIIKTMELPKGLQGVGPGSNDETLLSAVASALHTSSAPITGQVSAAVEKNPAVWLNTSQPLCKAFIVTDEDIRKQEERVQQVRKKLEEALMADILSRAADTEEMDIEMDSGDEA
UHRF1 binding – UHRF1 methyl-DNA binding inhibition; inhibition, % at 4.4 µM; actives 0.75% (n = 370,000); UHRF1 binding to methylated oligo, TR-FRET; Q96T88; in the data active means inhibition above about 21%;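 further: UHRF1 SRA domain binding a hemimethylated CpG hairpin DNA probe; 0% = median of test compound wells and 100% = reference inhibitor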
LEDGF integ inh – blocks HIV-1 LEDGF/p75-dependent DNA integration; inhibition, % at 3.7 µM; actives 0.64% (n = 370,000); TR-FRET IN-LEDGF/p75 DNA integration, Eu/Cy5;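 active means inhibition above the screen-wide mean plus 3 SD, cut at about 13% in these data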;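 further: signal is the Cy5 over europium emission ratio at 671 and 618 nm; 0% = plate median of compound wells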
ASAP1 inh confirm – confirmation of human ASAP1 inhibitors; shares compounds with ASAP1 inh; ASAP1-stimulated Arf1 GTPase, GDP fluorescence polarization; inhibition, % at 16.5 µM; actives 37% (n = 620); AID 624431;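 active means mean inhibition over triplicates exceeds the hit threshold derived for the earlier primary screening run, cut at about 25% in these data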
Starred values were filed as active, the others as inactive; / = no result given. Rows were chosen to be rich in hits. Some 2% of all compounds tested hit in one or more screens of this group.

SMILES	TCR CD3 inh	ARFGAP1 inh	ASAP1 inh	MBD2 inh	UHRF1 binding	LEDGF integ inh	ASAP1 inh confirm
CC(C)NC(=O)c1c(CSc2ccccc2)noc1C(=O)NCc1ccccc1	0	-6	-7	-2	22*	1	/
COC(=O)[C@@]12CCCCC=C1N(CCc1ccc(Cl)cc1)C(=O)[C@H]2CC(=O)NCc1cccc(C(F)(F)F)c1	/	/	/	-3	0	0	/
NC(=O)COC(=O)CC(NC(N)=O)c1ccc(Cl)cc1 (configuration not stated)	-1	1	26*	0	1	0	0
CCc1ccc(C2CC(=O)N3CN(c4ccccc4)CSC3=C2C#N)cc1 (configuration not stated)	-3	-14	-3	-1	1	0	/
CC1(C)Cc2c(cnn2-c2ccccc2)C(=O)/C1=N\NC(=O)c1ccncc1	6	-13	2	2	-2	-1	/
O=C(CSc1nn(-c2ccccc2)c(=S)s1)Nc1ncccn1	3	12	26*	-5	-4	1	44*
Cc1cc(C)cc(NC(=O)CSc2nc(CSc3ccc(Cl)cc3)cc(=O)[nH]2)c1	-3	11	26*	2	3	-6	-4
COCCNC(=O)c1cc(-c2ccccc2C)nn1CC1CC(c2cccnc2)=NO1 (configuration not stated)	1	2	1	-3	-1	1	/
COc1ccc(CN(C)C(=O)c2ccc(OCC(=O)Nc3cccc(C(F)(F)F)c3)c(OC)c2)cc1	-5	11	3	-3	0	9	/
CCOC(=O)C1CCCN(C(=O)c2cc(-c3ccncc3)nc3ccccc23)C1 (configuration not stated)	11	-6	4	-1	1	3	/
COc1ccccc1NS(=O)(=O)c1ccc(C)c(C(=O)Nc2cc(C)on2)c1	-4	2	26*	4	4	1	7
CCCN1CCCCC(NC(=O)c2c(F)cccc2F)C1=O (configuration not stated)	1	12	13	-2	-4	0	/
C=CC[C@@H](CC(=O)N[C@@H](CO)Cc1ccccc1)C(=O)N[C@H](COC(=O)[C@@H](CC=C)Cc1ccc(F)cc1)Cc1c[nH]c2ccccc12	-2	1	32*	-1	1	-2	12
Cc1cc(Nc2cc(Cl)nc(Sc3ccc(NC(=O)C4CC4)cc3)n2)n[nH]1	5	18	30*	5	-4	-5	22
Cn1cccc1Cc1nnc(SCC(=O)N2CCOCC2)n1-c1ccc(F)cc1	6	9	25*	2	0	-1	1
CC(C)CC(=O)NC(=S)Nc1ccc(N2CCN(C(=O)c3cccs3)CC2)cc1	6	1	-3	0	-2	0	/
COc1cc(C(=O)N2CCN(S(=O)(=O)c3cccs3)CC2)cc(OC)c1C	-4	-2	5	7	24*	0	/
CN1CCN(c2ccccc2NC(=O)c2ccc(-c3ccc(Cl)c(Cl)c3)o2)CC1	-1	-12	3	-1	1	2	/
CCN1C[C@@H]2[C@@H]3C(=O)N(Cc4ccccc4)C(=O)[C@@H]3[C@](Cc3ccccc3)(C1=O)N2C(=O)c1ccc(Cl)cc1	6	7	56*	-3	-3	-1	1
CCOC(=O)Cn1c(=NC(=O)C2COc3ccccc3O2)sc2cc(S(N)(=O)=O)ccc21 (configuration not stated)	1	0	1	0	1	1	/
CCOc1ccccc1NC(=O)N1CCC(NC(=O)c2ccccc2C)CC1	0	-7	15	-2	2	-2	/
Cc1cc(C)cc(Cn2cc(CN3CC(N4CCCC4)CS3(=O)=O)nn2)c1 (configuration not stated)	-11	12	19	-4	6	4	/
COC(=O)c1ccc(NC(=S)Nc2ccc(O)cc2)cc1	1	4	1	2	-5	5	/
CSCCC(NC(=O)c1ccccc1)C(=O)OCC(=O)NCc1ccco1 (configuration not stated)	3	2	-11	-4	27*	3	/
Nn1c(SCC(=O)Nc2cccc3ccccc23)nnc1-c1cc(-c2ccc(Cl)cc2)n[nH]1	/	/	/	-4	-1	1	/
SMILES	TCR CD3 inh	ARFGAP1 inh	ASAP1 inh	MBD2 inh	UHRF1 binding	LEDGF integ inh	ASAP1 inh confirm
CN(CCc1ccccc1)C1CCCN(S(=O)(=O)c2cccc(F)c2)C1 (configuration not stated)	5	-5	4	1	-2	2	/
COC(=O)[C@@H]1CCCN1Cc1nc(Cc2ccccc2F)no1	2	-7	-1	3	1	2	/
Cc1cc(N2CCN(C)CC2)nc2ccc(NC(=O)CCC3CCCC3)cc12	-2	24	28*	0	0	2	39*
COc1ccc(/C=C2/Sc3ccc(C(=O)NCCCN4CCOCC4)cc3NC2=O)cc1OC	-9	17	32*	-2	4	-3	89*
CCCCOCCCNC(=O)C[C@H]1C(=O)N(Cc2ccc(OC)cc2)C2=CCCCC[C@@]21C(=O)OC	/	/	/	1	-1	1	/
COc1cccc(NC(=O)N2CCC(NC(=O)C3CCCCC3)CC2)c1	5	10	5	6	-2	0	/
CCc1ccc(CCOc2ccc(CC3SC(=O)NC3=O)cc2)nc1 (configuration not stated)	-6	12	25*	9	0	0	3
COc1nc(-c2cccs2)cc(-c2ccc(C)cc2)c1C#N	-1	-11	4	13	22*	1	/
O=C(c1cc(-c2ccncc2)nc2ccccc12)N1CCOCC1	-8	12	13	-2	4	-5	/
COc1ccc(C=NNC(=S)NN=Cc2ccc(OC)c(OC)c2)cc1OC	-4	44*	34*	3	-6	-3	59*
O=C(CSc1ccccn1)Nc1ccc(N2CCOCC2)cc1	5	7	8	-7	93*	3	/
CCN(C(=O)COc1cccc2cccnc12)C1CCS(=O)(=O)C1 (configuration not stated)	-4	12	7	-2	0	-6	/
CCOC(=O)C1CCCN(C(=O)c2cccc(S(=O)(=O)N(Cc3ccccc3)c3ccccc3OC)c2)C1 (configuration not stated)	-7	-6	29*	-5	1	4	0
COC(=O)c1ccccc1NC1=C/C(=N\S(=O)(=O)c2cccs2)c2ccccc2C1=O	-3	11	35*	-7	-4	1	6
Cc1ccc(C(=O)Nc2cccc(NC(=O)c3ccc(C)c([N+](=O)[O-])c3)n2)cc1[N+](=O)[O-]	-2	5	28*	2	4	-2	28*
Cc1ccc(S(=O)(=O)Nc2ccccc2-c2ccccc2NS(=O)(=O)c2ccc(C)cc2)cc1	-7	-8	-14	1	1	-4	/
